In ChEMBL document CHEMBL1944546, “Structure-activity relationships of novel alkylides: 3-O-arylalkyl clarithromycin derivatives with improved antibacterial activities” (2012):
Values after ≈ are worked out from the molar mass of the structure shown.

What was measured:
Streptococcus pneumoniae [1] = assay: Antibacterial activity against erythromycin-susceptible Streptococcus pneumoniae ATCC 49619 by broth microdilution method; assay type: functional
Method in brief: (§1)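 MIC read by broth microdilution following CLSI (2010) guidance. The clinical isolates were identified by 16S rDNA sequencing and labelled by genotype and phenotype. S. aureus ATCC 29213 and S. pneumoniae ATCC 49619 were the control strains. Azithromycin, clarithromycin and 3-OH-clarithromycin were run as reference compounds.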

Streptococcus pneumoniae [2] = assay: Antibacterial activity against penicillin-, constitutive MLS-resistant Streptococcus pneumoniae PU 11 by broth microdilution method; assay type: functional
Method in brief: (§2)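 MIC by broth microdilution following CLSI (2010) recommendations, using clinical isolates identified by 16S rDNA sequencing and labelled by genotype and phenotype. S. aureus ATCC 29213 and S. pneumoniae ATCC 49619 were run as control strains, and azithromycin, clarithromycin and 3-OH-clarithromycin were tested as reference agents.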

Streptococcus pneumoniae [3] = assay: Antibacterial activity against efflux,penicillin-susceptible Streptococcus pneumoniae PU 09 by broth microdilution method; assay type: functional; method in brief: as §1
Streptococcus pneumoniae [4] = assay: Antibacterial activity against penicillin-susceptible, constitutive MLS-resistant Streptococcus pneumoniae PU 27 by broth microdilution method; assay type: functional; method in brief: as §2
[5] = test system: Streptococcus dysgalactiae; assay: Antibacterial activity against efflux, erythromycin-resistant Streptococcus dysgalactiae A 1 by broth microdilution method; assay type: functional; method in brief: as §2
Streptococcus pyogenes [6] = assay: Antibacterial activity against constitutive MLS-resistant Streptococcus pyogenes A 2 by broth microdilution method; assay type: functional; method in brief: as §2
Streptococcus pyogenes [7] = assay: Antibacterial activity against erythromycin-susceptible Streptococcus pyogenes A 3 by broth microdilution method; assay type: functional; method in brief: as §1
Staphylococcus aureus [8] = assay: Antibacterial activity against erythromycin-susceptible Staphylococcus aureus ATCC 29213 by broth microdilution method; assay type: functional; method in brief: as §1
Staphylococcus aureus [9] = assay: Antibacterial activity against methicillin-, constitutive MLS-resistant […] by broth microdilution method; assay type: functional; method in brief: as §2
Staphylococcus aureus [10] = assay: Antibacterial activity against methicillin-susceptible, inducible MLS-resistant Staphylococcus aureus PU 64 by broth microdilution method; assay type: functional; method in brief: as §2
[11] = test system: Staphylococcus haemolyticus; assay: Antibacterial activity against methicillin-resistant, coagulase-negative, constitutive MLS-resistant Staphylococcus haemolyticus PU 19 by broth microdilution method; assay type: functional; method in brief: as §2
[12] = test system: Staphylococcus epidermidis; assay: Antibacterial activity against methicillin-susceptible, inducible MLS-resistant Staphylococcus epidermidis E1 by broth microdilution method; assay type: functional; method in brief: as §2
[13] = test system: Staphylococcus epidermidis; assay: Antibacterial activity against methicillin-resistant, constitutive MLS-resistant Staphylococcus epidermidis E2 by broth microdilution method; assay type: functional; method in brief: as §2
Staphylococcus hominis = assay: Antibacterial activity against methicillin-resistant, coagulase-negative, inducible MLS-resistant Staphylococcus hominis E3 by broth microdilution method; assay type: functional; method in brief: as §2
Staphylococcus aureus [14] = assay: Antibacterial activity against methicillin-, inducible MLS-resistant Staphylococcus aureus PU 32 by broth microdilution method
[15] = test system: Staphylococcus epidermidis; assay: Ratio of MIC for clarithromycin to compound for methicillin-susceptible, inducible MLS-resistant Staphylococcus epidermidis E1 by broth microdilution method; assay type: functional
[16] = test system: Staphylococcus epidermidis; assay: Ratio of MIC for azithromycin to compound for methicillin-susceptible, inducible MLS-resistant Staphylococcus epidermidis E1 by broth microdilution method; assay type: functional

Compound | MIC (Streptococcus pneumoniae [1]) [µg/mL] | MIC (Streptococcus pneumoniae [2]) [µg/mL] | MIC (Streptococcus pneumoniae [3]) [µg/mL] | MIC (Streptococcus pneumoniae [4]) [µg/mL] | MIC [5] [µg/mL] | MIC (Streptococcus pyogenes [6]) [µg/mL] | MIC (Streptococcus pyogenes [7]) [µg/mL] | MIC (Staphylococcus aureus [8]) [µg/mL] | MIC (Staphylococcus aureus [9]) [µg/mL] | MIC (Staphylococcus aureus [10]) [µg/mL] | MIC [11] [µg/mL] | MIC [12] [µg/mL] | MIC [13] [µg/mL] | MIC (Staphylococcus hominis) [µg/mL] | MIC (Staphylococcus aureus [14]) [µg/mL] | Ratio [15] | Ratio [16]
CC[C@H]1OC(=O)[C@H](C)[C@@H](OCCCc2cccnc2)[C@H](C)[C@@H](O[C@@H]2O[C@H](C)C[C@H](N(C)C)[C@H]2O)[C@](C)(OC)C[C@@H](C)/C(=N\OCc2ccccc2Cl)[C@H](C)[C@H]2OC(=O)O[C@@]21C | 8 (≈ 9.15 µM) | 64 (≈ 73.2 µM) | 16 (≈ 18.3 µM) | 32 (≈ 36.6 µM) | 16 (≈ 18.3 µM) | 32 (≈ 36.6 µM) | 8 (≈ 9.15 µM) | > 256 | > 256 | > 256 | > 256 | > 256 | > 256 | > 256 | > 256 |  | 
CC[C@H]1OC(=O)[C@H](C)[C@@H](OCCCc2cncnc2)[C@H](C)[C@@H](O[C@@H]2O[C@H](C)C[C@H](N(C)C)[C@H]2O)[C@](C)(OC)C[C@@H](C)/C(=N\O)[C@H](C)[C@@H](O)[C@]1(C)O | 1 (≈ 1.38 µM) | > 256 | 2 (≈ 2.76 µM) | 64 (≈ 88.3 µM) | 2 (≈ 2.76 µM) | > 256 | 0.5 (≈ 0.69 µM) | 8 (≈ 11 µM) | > 256 | 8 (≈ 11 µM) | > 256 | 16 (≈ 22.1 µM) | > 256 | > 256 | 8 (≈ 11 µM) | >16 | >16
CC[C@H]1OC(=O)[C@H](C)[C@@H](O/C=C\Cc2cncnc2)[C@H](C)[C@@H](O[C@@H]2O[C@H](C)C[C@H](N(C)C)[C@H]2O)[C@](C)(OC)C[C@@H](C)C(=O)[C@H](C)[C@@H](O)[C@]1(C)O | 1 (≈ 1.41 µM) | > 256 | 1 (≈ 1.41 µM) | 32 (≈ 45.2 µM) | 4 (≈ 5.65 µM) | > 256 | 4 (≈ 5.65 µM) | 8 (≈ 11.3 µM) | > 256 | 8 (≈ 11.3 µM) | > 256 | 4 (≈ 5.65 µM) | > 256 | 8 (≈ 11.3 µM) | 4 (≈ 5.65 µM) | >16 | >16
CC[C@H]1OC(=O)[C@H](C)[C@@H](OC/C=C/c2cncnc2)[C@H](C)[C@@H](O[C@@H]2O[C@H](C)C[C@H](N(C)C)[C@H]2O)[C@](C)(OC)C[C@@H](C)/C(=N\OCc2c(C)cc(C)cc2C)[C@H](C)[C@H]2OC(=O)O[C@@]21C | 16 (≈ 18.2 µM) | 64 (≈ 72.6 µM) | 32 (≈ 36.3 µM) | 64 (≈ 72.6 µM) | 32 (≈ 36.3 µM) | 32 (≈ 36.3 µM) | 32 (≈ 36.3 µM) | > 256 | > 256 | > 256 | > 256 | > 256 | > 256 | > 256 | > 256 |  | 
